Consider one molecule from ChEMBL document CHEMBL3352594 (J Med Chem, 2014).

Series [1] concerns Macrophage. Nature of the series: Inhibition of LPS-induced NO production in C57BL/6 mouse macrophages preincubated with compound for 1 hr before LPS challenge measured after 24 hrs by Griess method. It is filed as functional, cell-based. The conditions noted are these: C57BL/6, Macrophage. A digest of the protocol:
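Peritoneal macrophages harvested from male C57BL/6J mice 3 days after ip thioglycollate; 1 × 10^5 cells/well in RPMI-1640 + 5% newborn calf serum, nonadherent cells removed after 2 h. Compounds added 1 h before LPS 1 μg/mL; 24 h later supernatant nitrite read by Griess reagent at 570 nm against a nitrite standard curve. IC50 from ≥2 experiments in triplicate; selectivity index = cytotoxicity IC50 / NO-inhibition IC50.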

Series [2] can be described thus: Cytotoxicity against C57BL/6 mouse macrophages after 24 hrs by MTT assay. It is filed as cell-based. The conditions noted are these: C57BL/6, Macrophage. A digest of the protocol: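 Thioglycollate-elicited peritoneal macrophages from male C57BL/6 mice, 1 × 10^5 cells/well, adhered 2 h, then exposed to compounds 24 h. Washed, MTT (5 mg/mL in PBS) added 4 h at 37 °C, formazan dissolved in DMSO, absorbance 570 nm.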

Series [3] concerns Macrophage. In words: Selectivity index, ratio of IC50 for C57BL/6 mouse macrophages to IC50 for LPS-induced NO production in C57BL/6 mouse macrophages.
The subject of series [4] is Macrophage. Nature of the series: Inhibition of intrinsic NO production in C57BL/6 mouse macrophages at 10 uM measured after 24 hrs by Griess method. The format is functional, cell-based. A digest of the protocol: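 Unstimulated peritoneal macrophages (no LPS) cultured 2 h, then exposed to compound at 10 μM for 24 h. Supernatant nitrite measured by Griess assay at 570 nm against a standard curve; untreated, vehicle and LPS (1 μg/mL) wells as controls. Three independent experiments, mean ± SEM.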

Series [5] concerns Mus musculus. In words: Antiinflammatory activity in Kunming mouse assessed as inhibition of croton oil-induced ear edema at 5 umol/kg, po administered before challenge relative to vehicle-treated control. The format is functional. The essentials: (§1)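 Male Kunming mice; croton oil applied topically to left ear at 0.4 mg/ear. Test agent or equal-volume vehicle given 1 h before (po 5, 10, 20 μmol/kg; sc 77, 154, 308 μmol/kg). Euthanized under pentobarbital 4 h after croton oil; 8 mm ear punches weighed, left minus right weight = edema; inhibition vs vehicle group. n = 10 (po) or 8–9 (sc); mean ± SEM.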

Series [6] relates to Mus musculus. Nature of the series: Antiinflammatory activity in Kunming mouse assessed as inhibition of croton oil-induced ear edema at 10 umol/kg, po administered before challenge relative to vehicle-treated control. The format is functional. The essentials:
as §1

In series [7] the test system is Mus musculus. Nature of the series: Antiinflammatory activity in Kunming mouse assessed as inhibition of croton oil-induced ear edema at 20 umol/kg, po administered before challenge relative to vehicle-treated control. The format is functional. A digest of the protocol: as §1
Series [8] deals with Mus musculus. In words: Antiinflammatory activity in specific pathogen-free COPD-like lung inflammation BALB/c mouse model assessed as inhibition of neutrophils at 2 umol/kg/day, po for 35 days measured 24 hrs post last dose relative to vehicle-treated control. It is filed as functional. A digest of the protocol: (§2)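 Male SPF BALB/c mice (18−20 g) given cigarette smoke 5 min twice daily (days 2−13, 15−35) plus LPS 20 μg in 30 μL saline on days 1 and 14. Oral dosing 1 h before first exposure, daily for 35 days. BAL (3 × 0.8 mL ice-cold saline) collected about 24 h after final dose. Centrifuged pellet resuspended in 200 μL PBS and counted by hemocytometer for differential cells.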

Series [9] concerns Mus musculus. In words: Antiinflammatory activity in specific pathogen-free COPD-like lung inflammation BALB/c mouse model assessed as inhibition of white blood cells at 2 umol/kg/day, po for 35 days measured 24 hrs post last dose relative to vehicle-treated control. It is filed as functional, organism-based. The essentials: as §2
For series [10], the system named is Mus musculus. In words: Antiinflammatory activity in specific pathogen-free COPD-like lung inflammation BALB/c mouse model assessed as inhibition of eosinophils at 2 umol/kg/day, po for 35 days measured 24 hrs post last dose relative to vehicle-treated control. It is filed as functional, organism-based. The essentials:
as §2

For series [11], the system named is Mus musculus. In words: Antiinflammatory activity in specific pathogen-free COPD-like lung inflammation BALB/c mouse model assessed as inhibition of TNFalpha level at 2 umol/kg/day, po for 35 days measured 24 hrs post last dose relative to vehicle-treated control. It is filed as functional, organism-based. A digest of the protocol:
(§3)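 Male SPF BALB/c mice (18−20 g) exposed to cigarette smoke 5 min twice daily on days 2−13 and 15−35, with 20 μg LPS in 30 μL saline on days 1 and 14. Dosed orally 1 h before first exposure, daily for 35 days. Lungs lavaged 3× with 0.8 mL ice-cold saline about 24 h after last dose. Supernatant cytokines measured by ELISA. n = 8−11, mean ± SEM, Student's t test.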

In series [12] the test system is Mus musculus. In words: Antiinflammatory activity in specific pathogen-free COPD-like lung inflammation BALB/c mouse model assessed as inhibition of IL-1beta level at 2 umol/kg/day, po for 35 days measured 24 hrs post last dose relative to vehicle-treated control. It is filed as functional, organism-based. The essentials: as §3
The test system of series [13] is Mus musculus. Nature of the series: Antiinflammatory activity in specific pathogen-free COPD-like lung inflammation BALB/c mouse model assessed as inhibition of IL-6 level at 2 umol/kg/day, po for 35 days measured 24 hrs post last dose relative to vehicle-treated control. The format is functional, organism-based. A digest of the protocol: as §3
Series [14] can be described thus: Toxicity in Kunming mouse administered orally as single dose measured over 14 days. The format is organism-based. The conditions noted are these: in vivo, po. A digest of the protocol: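 SPF Kunming mice, half male and half female, fasted 16 h with water allowed, then weighed and randomized at 10/group. Single gavage dose (0.1 mL/10 g) at various doses, with solvent-only controls. Survival monitored for 14 days.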

SMILES strings stand for the structures. pIC50: −log10 of the molar value. Calls of active or inactive are those of the source. The rule behind the calls is not given here.

`COC(=O)[C@]12OC[C@]34[C@H]([C@@H](O)[C@@H]1O)[C@@]1(C)CC(=O)C(OC(=O)CCC(=O)OCCCCOc5no[n+]([O-])c5S(=O)(=O)c5ccccc5)=C(C)[C@@H]1C[C@H]3OC(=O)[C@H](OC(=O)C=C(C)C)[C@@H]24`: the results for the negative logarithm of the IC50 (pIC50) (with Macrophage [1]; in series [2]) were 7.05 and 6.10, respectively. For the same molecule, the “Ratio IC50” value in the series with Macrophage [3] is listed as 8.9. Further, the inhibition result with Macrophage [4] is “inactive”. In the series on Mus musculus [5], the inhibition in vivo at 5 µmol/kg was determined as 29.4%. Also, in the series with Mus musculus [6], the inhibition in vivo at 10 µmol/kg came to 39.9%. The inhibition in vivo at 20 µmol/kg in the series on Mus musculus [7] worked out at 53.9%. Also, in the series on Mus musculus [8], the inhibition in vivo at 2 µmol/kg stood at 85%. The inhibition entry with Mus musculus [9], in the series with Mus musculus [10], in the series on Mus musculus [11], in the series with Mus musculus [12] and in the series on Mus musculus [13] was “Active” in each case. In series [14], this molecule returned a 50% lethal dose (LD50) at 336 h of 41.1 µmol/kg.
